Test results taken from ChEMBL document CHEMBL1134641, “Progress toward the development of a safe and effective agent for treating reentrant cardiac arrhythmias: synthesis and evaluation of ibutilide analogues with enhanced metabolic stability and diminished proarrhythmic potential” (2001).

Tests used:
Canis familiaris [1] = assay: Atrial effective refractory period (AERP) measured in canine just after inducing atrial flutter (AFL) termination by the compound at a dose of 0.6 umol/kg; assay type: functional, Canis lupus familiaris, Heart
Canis familiaris [2] = assay: Atrial effective refractory period (AERP) measured in canine just after inducing atrial flutter (AFL) termination by the compound at a dose of 1.2 uM/kg; assay type: functional, Canis lupus familiaris, Heart
Canis familiaris [3] = assay: Atrial effective refractory period (AERP) measured in canine just after inducing atrial flutter (AFL) termination by the compound at a dose of 9.6 uM/kg; assay type: functional, Canis lupus familiaris, Heart
Canis familiaris [4] = assay: Blood pressure measured in canine 24-h Infarction model at a single intravenous dose of 2.4 uM/kg; assay type: functional, Canis lupus familiaris
Summary of the method: (§1)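 Male mongrel dogs (16-22 kg) with LAD permanently ligated in two stages; studied 24 h later. […] given IV in sequential doses to cumulative 0.24, 0.72, 2.4 µmol/kg. Saline controls (n=8) received vehicle, then a single IV 2.4 µmol/kg dose at the end. Measurements taken at baseline and 15 min after each dose. Means ± SEM, paired t-test, p ≤ 0.05.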

Canis familiaris [5] = assay: Blood pressure measured in canine 24-h Infarction model at an cumulative intravenous dose of 0.24 uM/kg; assay type: functional, Canis lupus familiaris; summary of the method: as §1
Canis familiaris [6] = assay: Blood pressure measured in canine 24-h Infarction model at an cumulative intravenous dose of 2.4 uM/kg; assay type: functional, Canis lupus familiaris; summary of the method: as §1
Canis familiaris [7] = assay: QT interval measured in canine 24-h Infarction model at an cumulative intravenous dose of 0.72 uM/kg; assay type: functional, Canis lupus familiaris
Summary of the method: (§2)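 Dogs 24 h after two-stage LAD ligation. Compound in saline given iv in sequential doses (cumulative 0.24, 0.72, 2.4 µmol/kg); saline controls then given a single 2.4 µmol/kg iv dose. HR, IVR, BP, QT, spontaneous arrhythmias/min, ERPs and MAPD90 measured at baseline and 15 min after each dose. Means ± SEM, paired t-test, p≤0.05.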

Canis familiaris [8] = assay: QT interval measured in canine 24-h Infarction model at an cumulative intravenous dose of 2.4 uM/kg; assay type: functional, Canis lupus familiaris; summary of the method: as §2
Canis familiaris [9] = species: Canis familiaris; assay: QT interval measured in canine just after inducing atrial flutter (AFL) termination by the compound; assay type: functional, Canis lupus familiaris, Heart
Summary of the method: (§3)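 Conscious, sling-restrained dogs with chronically implanted electrodes, studied after 2 weeks of recovery. Sustained AFL (>5 min) induced. Compound in saline given iv every 5 min to cumulative 0.024-12.0 µmol/kg. At AFL termination, HR, QT (paced cycle length 300 ms), AERP and VERP measured. Measurements then taken 3 min after each further dose. Significance p≤0.05 vs baseline.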

Canis familiaris [10] = assay: QT interval measured in canine just after inducing atrial flutter (AFL) termination by the compound at a dose of 12.0 uM/kg; assay type: functional, Canis lupus familiaris, Heart; summary of the method: as §3
Canis familiaris [11] = assay: QT interval measured in canine just after inducing atrial flutter (AFL) termination by the compound at a dose of 4.8 uM/kg; assay type: functional, Canis lupus familiaris, Heart; summary of the method: as §3
Canis familiaris [12] = assay: QT interval measured in canine just after inducing atrial flutter (AFL) termination by the compound at a dose of 9.6 uM/kg; assay type: functional, Canis lupus familiaris, Heart; summary of the method: as §3
Canis familiaris [13] = assay: Atrial effective refractory period (AEPR) measured in canine 24-h Infarction model at a single intravenous dose of 2.4 uM/kg; assay type: functional, Canis lupus familiaris, Cardiac atrium; summary of the method: as §1
Canis familiaris [14] = assay: Atrial effective refractory period (AEPR) measured in canine 24-h Infarction model at an cumulative intravenous dose of 0.24 uM/kg; assay type: functional, Canis lupus familiaris, Cardiac atrium; summary of the method: as §1
Canis familiaris [15] = assay: Atrial effective refractory period (AEPR) measured in canine 24-h Infarction model at an cumulative intravenous dose of 2.4 uM/kg; assay type: functional, Canis lupus familiaris, Cardiac atrium; summary of the method: as §1
Canis familiaris [16] = assay: Heart Rate measured in canine just after inducing atrial flutter (AFL) termination by the compound at a dose of 9.6 uM/kg; assay type: functional, Canis lupus familiaris
Canis familiaris [17] = assay: Number of canine in which ventricular fibrillation (VF) was observed in PES-induced arrhythmias at an single intravenous dose of 2.4 uM/kg; assay type: functional, Canis lupus familiaris, Cardiac ventricle
Summary of the method: (§4)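 Male mongrel dogs (16-22 kg) with LAD ligated in two stages, studied 24 h later. Programmed electrical stimulation at baseline and 15 min after each iv dose in saline (cumulative 0.24, 0.72, 2.4 µmol/kg). Saline controls then received a single 2.4 µmol/kg iv dose. Responses scored as NI (≤15 beats), NSVT (>15 beats, ends within 30 s), SVT (>30 s, needing pacing or cardioversion) or VF. A positive response was repeated.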

Canis familiaris [18] = assay: Idioventricular heart rate (IVR) measured in canine 24-h Infarction model at an cumulative intravenous dose of 0.72 uM/kg; assay type: functional, Canis lupus familiaris; summary of the method: as §1
Canis familiaris [19] = assay: Idioventricular heart rate (IVR) measured in canine 24-h Infarction model at an cumulative intravenous dose of 2.4 uM/kg; assay type: functional, Canis lupus familiaris; summary of the method: as §1
Canis familiaris [20] = assay: Heart Rate measured in canine just after inducing atrial flutter (AFL) termination by the compound at a dose of 2.4 uM/kg; assay type: functional, Canis lupus familiaris
Canis familiaris [21] = species: Canis familiaris; assay: Ventricular effective refractory period ([…]) measured in canine just after inducing atrial flutter (AFL) termination by the compound; assay type: functional, Canis lupus familiaris, Heart
Summary of the method: (§5)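 Conscious dogs, loosely restrained in a sling, with exteriorized electrode leads, studied 2 weeks after instrumentation. AFL was induced and counted as sustained if it lasted 5 min. Compound in saline given intravenously every 5 min to cumulative 0.024-12.0 µmol/kg. VERP was measured at AFL termination and 3 min after each dose. Results are means ± SEM versus baseline, p ≤ 0.05.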

Canis familiaris [22] = assay: Ventricular effective refractory period ([…]) measured in canine just after inducing atrial flutter (AFL) termination by the compound at a dose of 2.4 uM/kg; assay type: functional, Canis lupus familiaris, Heart; summary of the method: as §5
Canis familiaris [23] = assay: Number of canine in which nonsustained ventricular tachycardia (NSVT) was observed in PES-induced arrhythmias at an cumulative intravenous dose of 0.72 uM/kg; assay type: functional, Canis lupus familiaris, Cardiac ventricle; summary of the method: as §4
Canis familiaris [24] = assay: Number of canine in which nonsustained ventricular tachycardia (NSVT) was observed in PES-induced arrhythmias at an cumulative intravenous dose of 2.4 uM/kg; assay type: functional, Canis lupus familiaris, Cardiac ventricle; summary of the method: as §4

For `CCN(CCCCCC(C)(C)F)CCC[C@H](O)c1ccc(NS(C)(=O)=O)cc1.O=C(O)/C=C/C(=O)O`, the AERP (Canis familiaris [1]) was 153 ms, the AERP (Canis familiaris [2]) was 160 ms and the AERP (Canis familiaris [3]) was 165 ms. For the same compound, the BP (Canis familiaris [4]) was 111 mmHg, the BP (Canis familiaris [5]) was 112 mmHg and the BP (Canis familiaris [6]) was 119 mmHg. It also gave a QT interval (Canis familiaris [7]) of 218 ms, a QT interval (Canis familiaris [8]) of 240 ms and a QT interval (Canis familiaris [9]) of 202 ms. It also gave a QT interval (Canis familiaris [10]) of 200 ms, a QT interval (Canis familiaris [11]) of 207 ms and a QT interval (Canis familiaris [12]) of 204 ms. For the same compound, the AERP (Canis familiaris [13]) was 179 ms, the AERP (Canis familiaris [14]) was 149 ms and the AERP (Canis familiaris [15]) was 194 ms. It also gave an HR (Canis familiaris [16]) of 114 beats min-1, a No. of canine (Canis familiaris [17]) of 0 and an IVR (Canis familiaris [18]) of 130 beats min-1. It also gave an IVR (Canis familiaris [19]) of 124 beats min-1, an HR (Canis familiaris [20]) of 113 beats min-1 and a VERP (Canis familiaris [21]) of 138 ms. For the same compound, the VERP (Canis familiaris [22]) was 143 ms, the No. of canine (Canis familiaris [23]) was 0 and the No. of canine (Canis familiaris [24]) was 1.
